Rows were chosen to be rich in hits. Some 2.2% of all compounds tested hit in one or more screens of this group.
NR2E3 ag-1: agonists of human nuclear receptor NR2E3. AID 2300. Q9Y5X4. GST-NR2E3/biotin-RetCOR TR-FRET, 1536-well. actives 0.12% (n = 320,000). inhibition of corepressor binding, % at 4.78 µM;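 active means percent inhibition above the cutoff of mean plus 3 SD of all tested compounds, set per screening campaign, cut at about 20% in these data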;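 further: 0% = DMSO wells and 100% = biotin wells as full block of FRET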
Target sequence (Q9Y5X4 whole entry, looked up): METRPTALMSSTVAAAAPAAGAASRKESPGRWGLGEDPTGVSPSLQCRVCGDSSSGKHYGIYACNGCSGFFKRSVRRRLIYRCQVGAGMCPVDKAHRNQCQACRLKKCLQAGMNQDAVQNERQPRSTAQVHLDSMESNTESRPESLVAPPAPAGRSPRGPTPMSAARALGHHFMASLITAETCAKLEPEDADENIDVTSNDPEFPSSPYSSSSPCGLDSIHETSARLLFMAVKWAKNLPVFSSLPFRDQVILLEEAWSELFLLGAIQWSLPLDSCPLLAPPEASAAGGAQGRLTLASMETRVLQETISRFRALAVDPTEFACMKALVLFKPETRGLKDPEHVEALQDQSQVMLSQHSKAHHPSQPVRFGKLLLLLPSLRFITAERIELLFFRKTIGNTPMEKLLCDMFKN
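System: GST-tagged NR2E3 plus biotinylated RetCOR corepressor; Buffer or medium: pH 7.5 Tris-based buffer; Probe or stimulus: RetCOR corepressor, biotinylated, 7 nM; Doses: compound at 4.8 µM, single dose; Schedule: 5 h incubation at 4 °C; Technique: time-resolved FRET; Evaluation: percent inhibition of TR-FRET ratio; Replication: one well per compound, singlicate testing.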
GalR3 antag: blocks the human galanin receptor 3 | actives 0.44% (n = 360,000) | HEK293 GalR3-CNG cAMP membrane potential fluorescence; galR3 body fused to GalR1 C-terminus | AID 651719 | inhibition, % at 3 µM;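 active means inhibition above the screen-wide average plus 3 SD, cut at about 13% in these data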;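 further: forskolin and galanin both at EC90 stimulate the cells; cAMP rise reported by CNG channel membrane potential dye signal; 0% = forskolin plus galanin with DMSO and 100% = forskolin alone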
Target sequence (O60755 1-299 limits assumed): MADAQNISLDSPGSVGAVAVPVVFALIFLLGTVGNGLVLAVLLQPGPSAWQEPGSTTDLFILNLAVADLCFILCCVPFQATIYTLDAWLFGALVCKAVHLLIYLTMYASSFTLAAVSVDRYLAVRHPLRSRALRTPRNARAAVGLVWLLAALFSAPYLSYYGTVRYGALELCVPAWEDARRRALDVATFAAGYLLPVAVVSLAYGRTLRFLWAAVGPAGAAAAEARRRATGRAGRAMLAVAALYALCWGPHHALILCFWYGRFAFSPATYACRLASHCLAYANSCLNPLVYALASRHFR
V-ATPase pH: alters yeast V-ATPase proton transport; AID 504577; S. cerevisiae, pHLuorin cytosolic pH fluorescence; response, % at 10 µM; actives 0.37% (n = 350,000); in the data active means response mostly above about 7.3%, no sharp cut-off; inactive means mostly below about 5.4%; further: actives read high
NR2E3 ag-2: agonists of human NR2E3 nuclear receptor. Q9Y5X4. CHO-S Gal4-NCOR/VP16-NR2E3 two-hybrid, luciferase. inhibition of corepressor binding, % at 3.98 µM. actives 0.35% (n = 360,000);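 active means inhibition above the mean of all tested compounds plus 3 SD, cut at about 70% in these data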;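 further: 0% = DMSO with NR2E3 transfected cells and 100% = cells lacking NR2E3 construct; higher means lower luciferase signal from less NR2E3 corepressor binding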
HIV Env fusion: inhibitors of HIV Env-mediated cell fusion; HeLa-JRFL Env/CEM21 cell fusion, luciferase; inhibition, % at 12.3 µM; actives 1.1% (n = 360,000); AID 651610;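 active means mean replicate inhibition score of at least 50 and every replicate individually at or above 50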;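 further: 0% = plate neutral controls and 100% = maraviroc near 300 nM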
GAA850 FXN act: increases GAA850 frataxin promoter reporter activity; activation, % at 6 µM; HEK293 lucGAA850 FXN promoter luciferase reporter, 24 h; percent of 10 µM SAHA response; actives 0.56% (n = 360,000); AID 540364;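 active means activation above the average of all compounds screened plus 3 SD, cutoff fixed separately per campaign, cut at about 7.5% in these data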;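 further: 0% = DMSO wells and 100% = 10 µM SAHA wells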
* = called active by the depositor; · = no result given; ! = a repeat was not active; [ ] = another dose, or the depositor's remark.

SMILES	NR2E3 ag-1	GalR3 antag	V-ATPase pH	NR2E3 ag-2	HIV Env fusion	GAA850 FXN act
COc1ccc(NC(=O)c2cccs2)cc1	2	-1	21*	-82	·	1
C[C@H]1O[C@@H](O[C@H]2[C@@H](O)C[C@H](O[C@H]3[C@@H](O)C[C@H](O[C@H]4CC[C@@]5(C)[C@H](CC[C@@H]6[C@@H]5C[C@@H](O)[C@]5(C)[C@@H](C7=CC(=O)OC7)CC[C@]65O)C4)O[C@@H]3C)O[C@@H]2C)C[C@H](O)[C@@H]1O	0	23*	-4	-23	86*	-14
Nc1cc(=O)[nH]c(SCCSc2ccccc2)n1	-1	-8	-1	-9	58*	0
CCc1ccc(C(=O)CN2C(=O)NC(C)(c3ccc(C)cc3)C2=O)cc1 (stereo not drawn)	5	-7	-1	-8	69*	-1
C[C@@H]1CN([C@@H](C)CO)C(=O)Cc2cc(NC(=O)Cc3cn(C)c4ccccc34)ccc2O[C@H]1CN(C)S(=O)(=O)c1ccc(F)cc1	·	·	·	·	-4[16.7 µM]	·
CCc1csc(N2[C@H](C#N)[C@H](c3ccc(-c4ccc(F)cc4)cc3)[C@@H]2CO)n1	·	·	·	·	16[16.7 µM]	·
C[C@H](CO)N1C[C@H](C)[C@@H](CN(C)S(=O)(=O)c2ccccc2)Oc2cc(Br)ccc2S1(=O)=O	·	·	·	·	28[16.7 µM]	·
CCC(C)(C)NC(=O)C(c1sccc1C)N(Cc1ccco1)C(=O)c1csnn1 (stereo not drawn)	1	-10	3	14	55*	4
O=C(CSc1nc(-c2ccco2)cc(C(F)(F)F)n1)Nc1ccccc1C(F)(F)F	0	-4	-2	18	74*	-3
Cc1ccc(S(=O)(=O)NC2c3cccc4cccc(c34)C2Sc2nc(C)cc(C)n2)cc1 (stereo not drawn)	1	2	2	-8	98*	6
C[C@@H]1CN([C@H](C)CO)C(=O)c2cc(NS(=O)(=O)c3ccccc3)ccc2O[C@@H](C)CCCCO[C@@H]1CN(C)Cc1ccc(Cl)c(Cl)c1	·	-7	·	·	69*![16.7 µM]	·
CC[n+]1c(/C=C/N(C)c2ccccc2)n(-c2ccccc2)c2ccc(-c3nc4ccccc4s3)cc21	-1	·	-3	91*	·	-12
C[C@@H]1CN([C@H](C)CO)C(=O)c2cc(NC(=O)Nc3ccc(C(F)(F)F)cc3)ccc2O[C@@H](C)CCCCO[C@H]1CN(C)Cc1ccc(C(F)(F)F)cc1	·	·	·	·	64*[16.7 µM]	·
O=C(O)CSc1nnc2c(n1)[nH]c1ccccc12	-1	-3	1	-15	8	2
COc1ccc(S(=O)(=O)Nc2ccc3c(c2)n(C)c(=O)n3C)cc1C	2	-10	-5	21	-33	3
CCCn1c2ccccc2c2nnc(SCCN3CCOCC3)nc21	-2	-6	-4	-45	11	3
Cc1ccc(S(=O)(=O)N(C)c2ccc(C(=O)N(C)Cc3nc4ccccc4c(=O)[nH]3)cc2)cc1	·	-3	-10	9	58*	-3
C[C@H](CO)N1C[C@H](C)[C@@H](CN(C)C(=O)Nc2ccc(C(F)(F)F)cc2)OCCCC[C@H](C)Oc2ccc(NC(=O)c3ccccc3)cc2C1=O	·	·	·	·	61*[16.7 µM]	·
C=CCn1c(SCC(=O)Nc2sccc2C(N)=O)nc2sc(C)c(C)c2c1=O	7	-3	-2	-2	58*	7
CCOC(=O)c1c(CSc2cccs2)n(C)c2cc(Br)c(O)c(CN(C)C)c12	0	-10	-4	8	85*	5
CC(CCc1ccccc1)NCc1cccc2ccccc12 (stereo not drawn)	-2	-7	10	-9	66*	5
COc1ccc(C2=Nn3c(nnc3-c3ccncc3)SC2)cc1	3	-3	1	-7	96*	-6
O=C(NCC1CCCCC1)[C@H]1[C@H](CO)[C@H]2Cn3c(cccc3=O)[C@@H]1N2C(=O)c1cccnc1	·	·	·	·	12[16.7 µM]	·
Cc1ccc(C)c(OCCC(=O)OCC(=O)N2CCN(S(=O)(=O)c3ccc(Cl)cc3)CC2)c1	1	-1	-1	-14	-25	3
C[C@H]1CCCCO[C@H](CN(C)C(=O)Nc2ccc(C(F)(F)F)cc2)[C@@H](C)CN([C@@H](C)CO)C(=O)c2cc(NC(=O)Nc3ccc(F)cc3)ccc2O1	·	·	·	·	77*[16.7 µM]	·
SMILES	NR2E3 ag-1	GalR3 antag	V-ATPase pH	NR2E3 ag-2	HIV Env fusion	GAA850 FXN act
Cc1ccc(C(c2nc3ccccc3[nH]2)n2c(-c3ccccc3)nc3ccccc32)cc1 (stereo not drawn)	·	-7	·	-95	58*	·
C[C@@H]1CN([C@H](C)CO)C(=O)c2ccccc2-c2ccccc2CO[C@@H]1CN(C)C(=O)Nc1ccc2c(c1)OCO2	·	·	·	·	7[16.7 µM]	·
C[C@H](CO)N1C[C@H](C)[C@@H](CN(C)C(=O)C2CCCCC2)Oc2cc(Br)ccc2S1(=O)=O	·	·	·	·	16[16.7 µM]	·
C[C@H]1CN([C@@H](C)CO)C(=O)c2cccc(NC(=O)NC3CCCCC3)c2O[C@H]1CN(C)Cc1ccc2c(c1)OCO2	·	·	·	·	4[16.7 µM]	·
O=C(N[C@H]1CC[C@@H](CCn2cc(-c3ccccn3)nn2)O[C@@H]1CO)c1cccnc1	·	·	·	·	-82[16.7 µM]	·
COc1ccc(NC(=O)c2ccc(Cl)c(S(=O)(=O)N3CC(C)OC(C)C3)c2)cn1 (stereo not drawn)	6	-8	-2	0	·	-3
COc1ccc(OC)c(S(=O)(=O)N/N=C\c2ccc3c(c2)OCO3)c1	3	-3	-1	5	·	3
Cc1nn(CCc2n[nH]c(=S)n2-c2cccc(Cl)c2)c(C)c1[N+](=O)[O-]	0	-5	4	-2	-7	0
OC(COc1ccc(Cl)cc1)CN1CCC(Cc2ccccc2)CC1 (stereo not drawn)	0	-2	-1	4	6	-1
Fc1ccc(-c2cnn3c(-c4cccs4)ccnc23)cc1	·	-2	0	-135	-172	7
c1ccc(COc2ccc(-c3cc4nc(NCCOc5ccccc5)ccn4n3)cc2)cc1	·	-6	·	-3	43*	-2
O=C(NCC[C@@H]1CC[C@H](NC(=O)C2CCCCC2)[C@@H](CO)O1)c1ccc(F)cc1	·	·	·	·	-16[16.7 µM]	·
C[C@@H]1CCCCO[C@H](CN(C)S(=O)(=O)c2ccc(F)cc2)[C@H](C)CN([C@@H](C)CO)C(=O)c2cc(NC(=O)Nc3ccc4c(c3)OCO4)ccc2O1	·	·	·	·	3[16.7 µM]	·
O=C(NC1CCCCC1)N[C@H]1CC[C@H](CCNS(=O)(=O)c2ccccc2)O[C@@H]1CO	·	·	·	·	8[16.7 µM]	·
O=C(NNC(=S)Nc1ccccc1)NNC(=S)Nc1ccccc1	-4	2	-1	-5	9	1
CCN(CC)c1nc(Nc2ccccc2)nc(Oc2ccc(=O)[nH]n2)n1	4	-8	-1	8	91*	0
CCN(CC)c1ncnc2ccc(Br)cc12	4	0	2	-34	87*	-5
O=C(Nc1ccc2c(c1)[C@@H]1C[C@H](CC(=O)N3CCc4ccccc4C3)O[C@H](CO)[C@@H]1O2)NC1CCCC1	·	·	·	·	12[16.7 µM]	·

Screening data from PubChem BioAssay.
